Screening data: PubChem, several laboratories
Rows were chosen to be rich in hits. Some 4.7% of all compounds tested hit in one or more screens of this group.
KCC2 mod = KCC2 cotransporter modulators, thallium flux, primary screen, cell-based, HEK293 KCC2, FluoZin-2 fluorescence, MLSMR; Solute carrier family 12 member 5 (Homo sapiens), Q9H2X9; KCC2 cells, thallium flux FluoZin-2 fluorescence; B-score of Tl+ flux slope (higher = more flux/activation; lower = inhibition) at 10 µM; AID 1456, 2008; 190,000 compounds, 2.2% hits;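 active means thallium flux slope and its plate-corrected score both differing from the plate sample mean at a set confidence after two filtering rounds, in either direction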;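 further: slope of fluorescence scaled to starting intensity during 10 to 20 s after thallium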
MrgX1 allo act = positive allosteric modulators of MrgX1, primary screen, HEK293 cells, Fluo-4 calcium flux | 310,000 compounds, 0.63% hits | B-score at 10 µM | FDSS; active compounds read high | Mas-related G-protein coupled receptor member X1 (Homo sapiens), Q96LB2;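 active means plate-corrected calcium response at least 3 library SD above typical, normal starting fluorescence, not activating the receptor alone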;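 further: compound read alongside a low EC10 to EC30 dose of BAM8-22 agonist; peak minus trough fluorescence over baseline measured at the second addition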
Target sequence (Q96LB2 whole entry, looked up): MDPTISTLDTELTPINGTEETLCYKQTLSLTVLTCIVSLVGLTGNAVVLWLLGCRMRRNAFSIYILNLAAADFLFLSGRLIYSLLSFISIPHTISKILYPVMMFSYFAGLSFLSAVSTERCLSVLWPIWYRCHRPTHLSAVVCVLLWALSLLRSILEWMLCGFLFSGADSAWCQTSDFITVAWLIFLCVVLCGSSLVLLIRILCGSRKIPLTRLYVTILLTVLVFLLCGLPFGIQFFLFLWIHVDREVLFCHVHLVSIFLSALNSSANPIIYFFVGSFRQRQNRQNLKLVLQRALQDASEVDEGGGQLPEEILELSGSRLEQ
MrgX1 antagonist = antagonists of human MrgX1 receptor, primary screen, HEK293 cells, Fluo-4 calcium flux; B-score at 10 µM; BAM8-22 antagonism; active compounds read low; 310,000 compounds, 1.3% hits;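 active means calcium-response B-score plate-corrected more than 3 library SD below zero, starting fluorescence within 5 deviations, no agonist response on first addition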;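 further: peak minus trough fluorescence over baseline after final BAM8-22 challenge near maximal dose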
MrgX1 agonist = agonists of human MrgX1 receptor, primary screen, HEK293 cells, Fluo-4 calcium flux | Mas-related G-protein coupled receptor member X1 (Homo sapiens), Q96LB2 | Fluo-4 calcium fluorescence, agonist mode; active compounds read high | B-score at 10 µM | 310,000 compounds, 0.44% hits | AID 588627, 2011;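 active means calcium response B-score plate-corrected fluorescence ratio at least 3 library SD, with starting fluorescence B-score inside 5 SD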
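times = overnight plating, then 30 min 37 °C plus 30 min room-temperature dye loading | assay system = stable human MrgX1 HEK293 cell line | input = fifteen thousand cells per well | signal = kinetic calcium dye fluorescence, Fluo-4 NW | dosing = compound delivered in addition one of three | read-out = B-scored fluorescence response ratio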
RGS4 pot = RGS4 potentiators or activators, primary screen, cell-based, HEK293 M3R inducible RGS4, calcium flux. B-score at 10 µM. 310,000 compounds, 0.92% hits. carbachol calcium flux Fluo4; active compounds read low;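 active means B-score of the integrated calcium signal more than 4 SD below the library mean, with starting fluorescence not abnormally high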;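 further: negative B-score means reduced calcium response which marks RGS4 activation or potentiation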
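System – HEK293 FlpIn-TREx cells, stable M3R, doxycycline-inducible RGS4 · Reagent – ECmax carbachol challenge · Times – compound preincubation 20 min at room temperature before agonist · Technique – Fluo4 fluorescence kinetic imaging of calcium · Measure – B score of integrated Fluo4 ratio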
RGS4 inh = RGS4 inhibitors, primary screen, cell-based, HEK293 M3R inducible RGS4, calcium flux | B-score at 10 µM | Regulator of G-protein signaling 4 (Homo sapiens), P49798 | AID 463165, 2010 | 310,000 compounds, 0.45% hits | Fluo-4 calcium flux; active compounds read high; triggered by carbachol at its EC20;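 active means B-score, a plate-corrected calcium signal, over three deviations above library mean, with baseline fluorescence within five deviations of library mean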;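 further: RGS4 expression induced by doxycycline in cells with stable M3 receptor; B-score is computed from the integrated fluorescence ratio over baseline after carbachol; higher B-score means a larger calcium signal and so more RGS4 inhibition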
Target sequence (P49798 whole entry, looked up): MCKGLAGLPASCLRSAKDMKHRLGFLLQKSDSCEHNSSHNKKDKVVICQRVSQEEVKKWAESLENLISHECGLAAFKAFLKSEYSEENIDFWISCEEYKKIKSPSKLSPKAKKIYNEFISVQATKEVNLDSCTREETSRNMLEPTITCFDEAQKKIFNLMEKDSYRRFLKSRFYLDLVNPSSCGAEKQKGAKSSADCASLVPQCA
MrgX1 ag confirm = MrgX1 receptor agonists, duplicate retest, confirmation, HEK293 cells, Fluo-4 calcium flux; shares compounds with MrgX1 agonist; Fluo-4 calcium fluorescence, FDSS; activation, % at 10 µM; 600 compounds, 78% hits; AID 602412, 2012;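 active means calcium signal rise, corrected for plate position, at least 3 library SD high, with starting brightness within 5 such deviations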; further: reference of the scale not given here
HEK293 Ca flux = nonspecific calcium signal in parental HEK293, confirmation, counter-screen for MrgX1 antagonist project, parental HEK293 cells, Fluo-4 calcium flux; shares compounds with MrgX1 antagonist; Fluo-4 calcium fluorescence, FDSS; fluorescence ratio F(max-min)/F0 at 10 µM; 4,000 compounds, 2% hits; AID 624111, 2012;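 active means duplicate-averaged calcium fluorescence ratio at least three times the standard deviation of buffer wells, a nonspecific response in parental cells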
HEK293 Ca counter = calcium response in parental HEK293 cells, primary screen, counter-screen for MrgX1 allosteric activator project, cell-based, Fluo-4 calcium flux, duplicate; shares compounds with MrgX1 antagonist; Fluo-4 fluorescence ratio; active compounds read high; fluorescence ratio F(max-min)/F0 at 10 µM; 4,000 compounds, 0.4% hits; AID 624114, 2012;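 active means calcium fluorescence ratio, averaged over duplicates, at least 3 SD of the buffer-well ratio, meaning a nonspecific response in receptor-free cells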;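 further: untransfected parental HEK293 lacking MrgX1 used as counterscreen for MrgX1 allosteric activators; fluorescence change taken during the second addition on a kinetic imager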
HEK293 Ca cntr2 = calcium response in parental HEK293 cells, primary screen, counter-screen for MrgX1 agonist project, cell-based, Fluo-4 calcium flux, duplicate, agonist mode; shares compounds with MrgX1 antagonist; Fluo-4 calcium fluorescence (FDSS); active compounds read high; fluorescence ratio F(max-min)/F0 at 10 µM; 4,000 compounds, 8.7% hits; AID 624115, 2012;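 active means calcium fluorescence ratio at least three times the spread of buffer wells, meaning a non-specific response in parental cells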
* marks the source's active call; other numbers are inactive results; i = inactive; / = no result shown.

SMILES | KCC2 mod | MrgX1 allo act | MrgX1 antagonist | MrgX1 agonist | RGS4 pot | RGS4 inh | MrgX1 ag confirm | HEK293 Ca flux | HEK293 Ca counter | HEK293 Ca cntr2
O=C(Nc1cccnc1)c1cc(-c2ccccc2)on1 | -0.72 | i | i | i | i | i | / | / | / | /
Cn1nnnc1SCC(=O)N(C1CCCCC1)C1CCS(=O)(=O)C1 (centres undefined) | -2.5 | i | i | i | i | i | / | / | / | /
COc1cc(/C=C(\C#N)C(=O)c2c[nH]c3ccccc23)cc(OC)c1O | -2.9 | i | i | 70* | i | i | 461%* | i | i | 105*
CC1(C)CC(=O)C(C=Nc2ccncc2)=C(O)C1 | -0.16 | i | i | i | i | i | / | / | / | /
O=C(O)CCCN1C(=O)/C(=C/c2ccncc2)SC1=S | -2.2 | i | i | i | i | i | / | / | / | /
Cc1ccccc1NC(=O)c1snc2c(=O)[nH]cnc12 | -0.081 | i | i | i | i | i | / | / | / | /
[N-]=[N+]=NC1CC(CO)OC1n1ccc(=O)[nH]c1=O (centres undefined) | / | i | i | i | i | i | / | / | / | /
N#Cc1nc(Cc2ccccc2)oc1NCc1ccccc1 | / | i | i | 31* | i | i | 108%* | i | i | i
CC(C)NC[C@H](O)c1ccc(O)c(O)c1 | / | i | i | 32* | / | / | 124%* | i | i | i
Cn1cc(/C=C/C(=O)c2ccccc2)c2ccccc21 | -0.02 | i | i | i | i | i | / | / | / | /
COc1ccnc(CSC(N)=Nc2ccccc2C(F)(F)F)c1 | / | i | i | 33* | i | i | 102%* | i | i | i
Cc1cc(CSC(=N)N)c(CSC(=N)N)cc1C | -0.27 | i | i | 91* | i | i | 246%* | i | i | i
CCc1nc2ccccc2c(=O)n1/N=C/c1ccc(OC)cc1 | / | i | i | i | i | i | / | / | / | /
COc1cccc(CN2CCN(Cc3cc4ccccc4[nH]3)CC2CCO)c1 (centres undefined) | -0.084 | i | i | 123* | i | i | 313%* | i | i | 49*
ClCC1=Nc2ccccc2Cc2ccccc21 | / | i | i | 29* | i | i | 111%* | i | i | i
C=CCn1c(=S)[nH]c2cc(C(=O)Nc3ccc(OC)c(OC)c3)ccc2c1=O | / | i | i | i | i | i | / | / | / | /
Fc1cccc(Cl)c1CN1CCN(c2nc3ccccc3s2)CC1 | / | i | i | 31* | i | i | 224%* | i | i | i
O=c1c2ccccc2nc(/C=C/c2ccc(Br)cc2)n1CCO | / | i | i | i | i | i | / | / | / | /
COc1ccc(OC)c(/C=N/NC(=O)C(=O)N2CCCCCC2)c1 | / | i | i | i | i | i | / | / | / | /
CC(C)Cn1nc(NS(=O)(=O)c2cccc3nonc23)c2cc3ccccc3nc21 | / | i | i | i | i | i | / | / | / | /
O=C(CCCc1nc(-c2ccc(Cl)cc2)no1)NC1CCCC1 | / | i | i | i | i | i | / | / | / | /
Cc1ccc(C2C(C#N)=C(N)Oc3n[nH]c(-c4cccnc4)c32)o1 (centres undefined) | -1.5 | i | i | 36* | i | i | 167%* | i | i | i
Cc1ccc(-c2[nH]c(-c3ccccc3)nc2SCC(=O)NCC2CCCO2)cc1 (centres undefined) | -0.085 | i | i | 34* | i | i | 239%* | i | i | 49*
CCOc1ccc(CSC(=N)N)cc1Cl | -0.63 | i | i | 33* | i | i | 179%* | i | i | i
CCCCN(c1nc2ccccc2nc1Cl)S(=O)(=O)c1ccc(C)cc1 | / | i | i | i | i | i | / | / | / | /
SMILES | KCC2 mod | MrgX1 allo act | MrgX1 antagonist | MrgX1 agonist | RGS4 pot | RGS4 inh | MrgX1 ag confirm | HEK293 Ca flux | HEK293 Ca counter | HEK293 Ca cntr2
O=C(O)C/C(=C\c1cc(Cl)c2c(c1)OCO2)c1nc2ccccc2s1 | / | i | i | 35* | i | i | 91%* | i | i | i
O=C1Cc2ccccc2Sc2c(OCCN3CCCCC3)cccc21 | 1.5 | i | i | 27* | i | i | 203%* | i | i | i
Cc1ccc(S(=O)(=O)N(C)C)cc1NC(=O)c1cc(C(C)(C)C)nn1Cc1ccccc1 | -0.59 | i | i | i | i | i | / | / | / | /
COc1cc(/C=C/C(=O)CC(=O)/C=C/c2ccc(O)c(OC)c2)ccc1O | i | i | i | 143* | i | i | i | 0.033* | i | 212*
COc1ccc(C)cc1N(CC(=O)N1CCCCCC1)S(=O)(=O)c1ccc(C)cc1 | / | i | i | 37* | i | i | 198%* | i | i | i
Cc1ccc(C(=O)NNC(=S)NC(=O)COc2ccccc2)cc1 | 95* | i | i | 109* | i | i | 618%* | i | i | 116*
CCOc1ccc(S(=O)(=O)N(CC)CC(=O)NC2CC2)cc1 | / | i | i | i | i | i | / | / | / | /
Cn1ncc([N+](=O)[O-])c1C(=O)NC1CCCCC1 | / | i | i | i | i | i | / | / | / | /
COc1ccc(C(=O)N(C)Cc2ccon2)cc1OC1CCN(C(C)C)CC1 | / | i | i | i | i | i | / | / | / | /
CCOc1cc(/C=C/C(=O)c2ccc(OC)c(CN3CCOCC3)c2)cc(Br)c1O | / | i | i | 143* | i | i | 675%* | i | i | 131*
